VIM-2 inhibitor: inhibitors of Pseudomonas aeruginosa VIM-2 metallo-beta-lactamase. purified VIM-2, nitrocefin hydrolysis, epi-absorbance fluorescence. inhibition, % at 5.6 µM. hit rate 0.89% among 290,000. AID 1527;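 active = inhibition above the mean of all tested compounds plus 3 SD, cutoff set per screening run, cut at about 7.5% in these data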;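 also: red hydrolysis product quenches plate fluorescence so inhibitors raise well fluorescence; 0% = enzyme with DMSO and 100% = DMSO without enzyme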
MEKK2wt PB1 HTS: raises or lowers MEK5 binding to wildtype human MEKK2 PB1 domain | bead flow cytometry, Alexa488-MEK5 binding to MEKK2 WT; actives lie on both sides | binding response (% of control), % at 10 µM | hit rate 1.1% among 290,000 | AID 1531; in the data active = binding response below about 67% or above about 130%
IMP-1 inh-1: inhibitors of Pseudomonas aeruginosa IMP-1 metallo-beta-lactamase | purified IMP-1, nitrocefin hydrolysis, epi-absorbance fluorescence | inhibition, % at 5.6 µM | hit rate 0.45% among 290,000 | AID 1556;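 active = inhibition above the mean plus 3 SD of all compounds in the same screening run, cut at about 4.5% in these data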;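 also: 0% = IMP-1 with DMSO and 100% = DMSO wells lacking enzyme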
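Test system: recombinant IMP-1 enzyme, purified / Medium: HEPES buffer pH 7.1 with ZnSO4 and Brij 35 / Doses: single dose, 5.6 µM / Times: 25 °C, 15 min preincubation, 25 min reaction / Detection: Epi-absorbance via hydrolysed-nitrocefin quenching of white-plate fluorescence, 480/530 nm, EDTA stop / Evaluation: percent inhibition from optical density relative to buffer-blank wells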
MEKK2 mut-MEK5: signal of MEK5 binding to mutant human MEKK2 PB1 domain | hit rate 0.35% among 290,000 | bead flow cytometry, Alexa488-MEK5 binding to MEKK2 mutant | percent response, % at 10 µM | AID 1530; in the data active = percent response above about 24%, passing the limit was not always enough
MEKK3 PB1 HTS: raises or lowers MEK5 binding to the human MEKK3 PB1 domain. Q99759. bead-based flow cytometry, Alexa488-MEK5 binding to MEKK3; actives lie on both sides; 0 = blocked by unlabeled MEK5, 100 = vehicle. binding response (% of control), % at 10 µM. hit rate 1.4% among 290,000. AID 1529;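 active = binding response more than 3 SD above or below the average of its plate-row segment, actives on both sides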;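 also: Alexa488 bead fluorescence after subtracting the streptavidin-only scavenger bead signal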
Target sequence (Q99759 whole entry, looked up, the tested form may be a part): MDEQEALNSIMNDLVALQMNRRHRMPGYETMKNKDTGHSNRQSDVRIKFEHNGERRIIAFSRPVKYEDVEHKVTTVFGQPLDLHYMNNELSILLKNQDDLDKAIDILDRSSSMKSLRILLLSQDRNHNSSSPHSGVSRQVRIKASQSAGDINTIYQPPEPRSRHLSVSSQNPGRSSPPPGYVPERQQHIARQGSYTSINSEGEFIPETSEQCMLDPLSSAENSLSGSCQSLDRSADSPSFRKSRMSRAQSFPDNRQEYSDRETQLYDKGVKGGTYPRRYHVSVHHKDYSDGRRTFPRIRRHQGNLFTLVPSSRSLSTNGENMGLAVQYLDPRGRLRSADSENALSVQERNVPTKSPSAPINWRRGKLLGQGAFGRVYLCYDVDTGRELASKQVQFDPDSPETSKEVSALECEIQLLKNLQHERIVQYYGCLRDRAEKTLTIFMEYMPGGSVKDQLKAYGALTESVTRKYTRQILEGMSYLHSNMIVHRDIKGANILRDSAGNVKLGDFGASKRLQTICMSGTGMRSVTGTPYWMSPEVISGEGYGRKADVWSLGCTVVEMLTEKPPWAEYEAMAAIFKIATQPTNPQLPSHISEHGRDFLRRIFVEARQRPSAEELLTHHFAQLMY
IMP-1 inh-2: selectivity counter-screen for VIM-2 inhibitors: IMP-1 metallo-beta-lactamase inhibitors; shares compounds with VIM-2 inhibitor; purified IMP-1, nitrocefin hydrolysis, epi-absorbance fluorescence; inhibition, % at 5.6 µM; 1,300 tested, under 10 active; AID 1856; call rule not given here;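 also: 0% = enzyme with vehicle and 100% = vehicle without enzyme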
VIM-2 FRET inh: VIM-2 FRET inhibition, artifact counter-screen. shares compounds with VIM-2 inhibitor. purified VIM-2, CCF2 FRET substrate hydrolysis. inhibition, % at 5.6 µM. hit rate 23% among 1,300;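 active = inhibition above the mean of all tested compounds plus 3 SD, cut at about 19% in these data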;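 also: 0% = VIM-2 plus DMSO and 100% = no enzyme wells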
TEM-1 counter: blocks E. coli TEM-1 beta-lactamase in VIM-2 selectivity screen | shares compounds with VIM-2 inhibitor | Purified TEM-1, nitrocefin hydrolysis, epi-absorbance fluorescence | inhibition, % at 5.6 µM | hit rate 3% among 1,300 | AID 1866;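 active = inhibition above that campaign's mean inhibition plus 3 SD, cut at about 0.46% in these data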;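 also: 0% = TEM-1 with DMSO and 100% = TEM-1 with 100 µM potassium clavulanate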
VIM-2 confirm 2: confirmation of P. aeruginosa VIM-2 metallo-beta-lactamase inhibitors; AID 2187; inhibition, % at 5.6 µM; hit rate 96% among 1,300; purified VIM-2, nitrocefin hydrolysis, epi-absorbance; shares compounds with VIM-2 inhibitor;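 active = inhibition of the VIM-2 beta-lactamase enzyme above about 11% from the earlier first-round screen, limit read from the data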;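 also: 0% = VIM-2 with DMSO and 100% = buffer wells without enzyme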
* = called active by the depositor; nt = no result given. Most compounds without a hit are left out; they make up all but 3.4% or so of the library.

SMILES	VIM-2 inhibitor	MEKK2wt PB1 HTS	IMP-1 inh-1	MEKK2 mut-MEK5	MEKK3 PB1 HTS	IMP-1 inh-2	VIM-2 FRET inh	TEM-1 counter	VIM-2 confirm 2
Cn1cccc1CC(=O)NNC(=O)Nc1ccc(Cl)cc1	-4.6	101.0	-4.0	1.0	100.0	nt	nt	nt	nt
Cc1ccc(C)c(CSc2ccc3nnc(-c4ccccn4)n3n2)c1	13.7*	99.0	-2.9	-7.0	105.0	-3.4	-3.0	-7.7	24.8*
CC(NC(=O)c1ccco1)C(=O)NC(C)c1cc(F)c(Cl)cc1Cl (stereo not drawn)	-1.5	93.0	-0.8	-9.0	94.0	nt	nt	nt	nt
CN1CCN(C(=O)CCN2C(=O)/C(=C\c3ccc(Cl)cc3)SC2=S)CC1	4.4	109.0	1.1	7.0	100.0	nt	nt	nt	nt
Cn1c(=O)c2c(nc(CN3CCN(C(=O)c4ccco4)CC3)n2Cc2ccccc2)n(C)c1=O	-2.6	105.0	-5.6	16.0	108.0	nt	nt	nt	nt
COc1ccc(N2CCN(CCCNC(=O)c3ccc(CS(=O)(=O)c4ccc(OC)cc4)o3)CC2)cc1	-1.4	109.0	-1.7	-1.0	98.0	nt	nt	nt	nt
O=C(CSc1nnc(-c2ccco2)o1)Nc1ccccc1Cl	-2.3	102.0	-5.0	6.0	100.0	nt	nt	nt	nt
CCOC(=O)c1c(-c2cccc3ccccc23)csc1NC(=O)C1C2CCC(O2)C1C(=O)O (stereo not drawn)	0.7	100.0	0.8	-1.0	113.0	nt	nt	nt	nt
Cc1ccccc1N1C(S)=C(C#N)C(=O)NC1c1ccco1 (stereo not drawn)	0.9	97.0	1.2	-53.0	93.0	nt	nt	nt	nt
CCC(CO)Nc1ccc(-c2nn(C)c(=O)c3ccccc23)cc1[N+](=O)[O-] (stereo not drawn)	25.0*	92.0	-0.6	-5.0	98.0	-3.8	-2.2	-8.3	45.0*
CC(C)(C)NC(=O)CCN(/N=C/c1ccc([N+](=O)[O-])o1)C1=NS(=O)(=O)c2ccccc21	-0.5	95.0	-4.0	-1.0	98.0	nt	nt	nt	nt
CCc1cc(=O)oc2c3c(cc(OCC(=O)NCCCn4ccnc4)c12)OC(C)(C)CC3	45.7*	103.0	-3.8	3.0	102.0	-2.6	-9.5	-1.8	54.5*
Cc1occc1C(=O)O/N=C(\N)c1ccccc1	-1.1	106.0	-2.3	8.0	105.0	nt	nt	nt	nt
Cc1cccc2sc(N(CCCN(C)C)C(=O)c3ccco3)nc12	0.8	110.0	-0.8	6.0	101.0	nt	nt	nt	nt
O=C(CNC(=O)c1ccccc1)NCCc1ccc(O)c(O)c1	-3.5	101.0	-4.0	6.0	102.0	nt	nt	nt	nt
Cc1ccc[n+](CC(=O)Nc2ccc([N+](=O)[O-])cc2Cl)c1	-2.6	100.0	-2.0	5.0	100.0	nt	nt	nt	nt
COc1ccc(CCn2c(N3CCOCC3)nc3c2c(=O)[nH]c(=O)n3C)cc1	-0.2	109.0	0.7	5.0	104.0	nt	nt	nt	nt
O=[N+]([O-])c1cccc(/C=N/Nc2nc(C(Cl)(Cl)Cl)nc3ccccc23)c1	-3.7	107.0	-4.3	4.0	98.0	nt	nt	nt	nt
c1ccc(-c2nc(-c3ccccn3)nc(-c3ccccn3)n2)nc1	21.3*	109.0	-1.0	1.0	107.0	-2.7	-24.1	-5.6	44.5*
OC1=C(O)c2nc3cc(C(F)(F)F)ccc3nc21	16.7*	105.0	1.3	7.0	115.0	-3.6	-1.0	-6.3	2.4
CCOC(=O)c1cnc(-n2nc(C)cc2C)nc1NCc1ccccc1	36.0*	90.0	-4.4	-3.0	98.0	-5.1	-38.0	-5.0	50.5*
Cc1cccc(C(=O)c2ccccc2C(=O)O)c1O	21.7*	93.0	-0.5	-1.0	94.0	-3.1	30.0*	-5.8	16.7*
C=C(C)Cc1c(C)c(C#N)c2nc3ccccc3n2c1NCCCN(C)C	29.3*	103.0	0.9	2.0	98.0	-2.8	0.0	-6.4	45.1*
O=C1c2ccccc2-c2nc3ccccc3cc21	12.3*	103.0	-4.1	2.0	100.0	-3.9	0.4	-11.2	17.4*
Brc1ccc(CSc2ccc3nnc(-c4ccccn4)n3n2)cc1	25.0*	108.0	-2.8	7.0	106.0	-3.8	-4.5	-7.2	51.6*
SMILES	VIM-2 inhibitor	MEKK2wt PB1 HTS	IMP-1 inh-1	MEKK2 mut-MEK5	MEKK3 PB1 HTS	IMP-1 inh-2	VIM-2 FRET inh	TEM-1 counter	VIM-2 confirm 2
CCCN(CCC)CCCNC(=O)c1cc2c(=O)n(C)c3ccccc3c2n1C	26.0*	107.0	-2.5	2.0	100.0	-2.6	1.2	-6.0	29.7*
CC(Oc1ccc2c3c(c(=O)oc2c1)CCCC3)C(=O)NCc1ccncc1 (stereo not drawn)	25.3*	97.0	0.8	-2.0	96.0	-2.2	-1.1	-4.2	37.6*
O=[N+]([O-])c1cc(CN2CCOCC2)c2cccnc2c1O	45.8*	97.0	-2.4	-2.0	99.0	-4.4	3.7	-7.1	49.4*
CSC1=N/C(=C/c2ccc(-n3cncn3)cc2)C(=O)N1	14.1*	85.0	0.8	-10.0	84.0	-2.9	-2.0	-9.0	54.9*
CCN1C(=O)/C(=C\C=C\c2ccccc2[N+](=O)[O-])SC1=S	-4.8	69.0	-4.8	-4.0	88.0	nt	nt	nt	nt
COc1cc(OC)c(-c2nn3c(-c4ccco4)nnc3s2)cc1OC	35.8*	99.0	4.0	-4.0	102.0	-2.4	-4.9	-3.8	42.1*
CCN(CC)CCCNC(=O)c1cc2nc3c(c(C(F)(F)F)n2n1)CCc1ccccc1-3	13.4*	112.0	-2.7	6.0	103.0	-3.1	1.4	-3.5	15.4*
Cc1c(C)c2ccc(OCC(=O)Nc3cccnc3)c(C)c2oc1=O	12.3*	100.0	-2.7	1.0	102.0	-2.4	-1.3	-13.7	20.9*
O=C(NCCN1CCOCC1)C(=O)NCC1OCCCN1S(=O)(=O)c1ccc(F)cc1 (stereo not drawn)	-2.0	103.0	-4.2	7.0	99.0	nt	nt	nt	nt
CN1CCN(CCCn2cnc3c(=O)oc4ccccc4c32)CC1	20.8*	88.0	-1.4	0.0	90.0	-3.2	-0.1	-9.1	39.8*
Cc1cccc(C(=O)NC(=S)Nc2ccc(S(=O)(=O)N3CCN(C)CC3)cc2)c1	38.2*	107.0	-3.2	4.0	104.0	-2.0	2.7	-9.2	68.7*
CCN(CC)CCSc1nnc2c3cc(F)ccc3n(Cc3ccccc3)c2n1	22.8*	111.0	-1.3	11.0	104.0	-3.0	2.9	-6.5	37.0*
